High-throughput results as filed in PubChem BioAssay.
The full list was thinned out, with hits kept by preference.
zfTRPN1 agonist: zebrafish TRPN1 (NompC) channel agonism; HEK293 zebrafish TRPN1-YFP, Fluo-8 calcium fluorescence; 100% = response to 87 µM carbachol; activation, % at 3 µM; actives 0.18% (n = 220,000); AID 1424;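 active = activation above its plate's cutoff, the mean activation of test wells on that plate plus 3 SD, cut at about 19% in these data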
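Material: zebrafish TRPN1-YFP in HEK293 cells. Doses: one dose of 3 µM, 0.3% DMSO. Incubation: dye 1 h 37 °C plus 30 min RT. Measured by: intracellular calcium fluorescence with Fluo-8.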
TRPML3 agonist: agonists of human TRPML3 channel; HEK293 TRPML3-YFP, Fluo-8 calcium fluorescence; 100% = the carbachol control signal; activation, % at 3 µM; actives 0.29% (n = 220,000); AID 1448;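 active = activation above its plate's cutoff, the mean activation of the plate's test wells plus 3 SD, cut at about 12% in these data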
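Test system: TRPML3-YFP stable HEK293 cells. Doses: single point at 3 µM. Incubation: dye loading 1 h 37 °C then 30 min ambient, 125 s read. Signal: Fluo-8 calcium dye fluorescence, ex 470-495, em 515-575 nm. Measure: percent activation from peak-to-basal fluorescence ratio, scaled between DMSO and carbachol.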
ROMK primary: human ROMK K+ channel modulation, primary screen; P48048; Tet-inducible ROMK, thallium flux fluorescence; actives lie on both sides; B-score at 10 µM; actives 2% (n = 130,000);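 active = signal ratio slope over the read window, or its plate-corrected B-score, at least 3 SD from the plate mean, either direction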;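 note: B-score of the F/F0 ratio slope over 7 to 12 s after thallium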
Target sequence (P48048 whole entry, looked up): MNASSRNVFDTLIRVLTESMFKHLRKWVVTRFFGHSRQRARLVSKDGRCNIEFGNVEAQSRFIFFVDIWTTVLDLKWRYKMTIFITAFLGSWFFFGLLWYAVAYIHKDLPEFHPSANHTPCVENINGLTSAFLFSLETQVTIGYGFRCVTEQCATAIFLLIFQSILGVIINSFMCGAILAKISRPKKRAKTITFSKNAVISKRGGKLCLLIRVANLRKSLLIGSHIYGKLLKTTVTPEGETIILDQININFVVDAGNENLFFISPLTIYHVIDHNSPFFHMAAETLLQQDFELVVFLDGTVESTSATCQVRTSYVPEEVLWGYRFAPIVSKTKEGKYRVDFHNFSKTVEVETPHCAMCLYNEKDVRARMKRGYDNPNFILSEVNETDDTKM
ABCG2 inh: inhibitors of human ABCG2 transporter, ABCB1 counter-screen | Q9UNQ0 | inhibition, % at 6.6 µM | actives 0.1% (n = 190,000) | IgMXP3 cells, JC-1 efflux, flow cytometry | AID 1325;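 active = inhibition above 80%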
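material = IgMXP3 (ABCG2) plus far-red-tagged CCRF-Adr (ABCB1) cells | amount = 3 million cells/mL, equal mix of both lines | also added = JC-1 transporter substrate | dosing = one concentration, 6.6 µM final | schedule = 10 min at 25 °C | measured by = flow cytometric JC-1 green MFI at 530 nm | read-out basis = percent efflux inhibition, scaled nicardipine 100% to DMSO 0%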
ABCB1 block: blocks JC-1 efflux by human ABCB1 transporter | AID 1326 | CCRF-Adr cells, flow cytometry | inhibition, % at 6.6 µM | P08183 | actives 0.067% (n = 190,000); in the data active = inhibition above about 40%;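 note: higher value means more JC-1 retained so stronger ABCB1 efflux block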
Biofilm kill mix: mixtures killing C. albicans biofilm | inhibition, % at 7.6 µM | actives 0.02% (n = 120,000) | AID 1242 | C. albicans biofilm persisters + clotrimazole, fluorescence viability; primary screen in compound mixtures of four per well;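 note: compounds exposed to preformed 24 h biofilms for 48 h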
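Probe or stimulus – Clotrimazole 50 µg/mL co-treatment · System – C. albicans biofilms · Schedule – 24 h biofilm formation, then 48 h compound exposure, 37 °C · Evaluation – percent inhibition of biofilm viability · Technique – 2-h Alamar Blue fluorescence, 535/590 nm excitation/emission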
ROMK hit retest: retested hit modulating human ROMK potassium channel | shares compounds with ROMK primary | ROMK thallium flux, fluorescence ratio; stronger effect = lower value | normalized thallium flux (F/F0 slope) at 10 µM | actives 54% (n = 3,000);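 active = Flux at 10 µM at least 3 SD below or above vehicle control mean in one or both replicates; inconclusive = no clear call, values can overlap the other calls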
Hits are given with their value; . = inactive; ? = inconclusive; / = no result shown.

SMILES | zfTRPN1 agonist | TRPML3 agonist | ROMK primary | ABCG2 inh | ABCB1 block | Biofilm kill mix | ROMK hit retest
Cc1ccc(S(=O)(=O)N2CCN(C(=O)c3ccccc3)CC2)cc1 | . | . | . | . | . | / | /
CCc1nc(SCC(=O)N2CCN(c3ccccc3)CC2)c2c(=O)n(C)c(=O)n(C)c2n1 | . | . | / | . | . | . | /
COc1ccc(S(=O)(=O)N(C)C)cc1NC(=O)COC(=O)c1nc2nccc(C)n2n1 | . | . | / | / | / | . | .
Cc1ccc(SCCC(=O)OCC(=O)Nc2ccc(S(N)(=O)=O)cc2)cc1 | . | . | / | / | / | . | /
COc1ccc(S(=O)(=O)N(C)C)cc1NCC(=O)Nc1ccc(Br)c(C)c1 | . | . | . | . | . | . | /
CC(C)(C)C(=O)Nc1cccc2[nH]ncc12 | . | . | . | . | . | . | /
O=C(CN1CCN(c2ccc([N+](=O)[O-])cc2)CC1)Nc1ccccn1 | . | . | -3.2 | . | . | . | 0.054
CCCCOc1ccc2c(c1)/C(=C(\C(Cl)=C(Cl)Cl)[N+](=O)[O-])N2 | . | . | -5.56 | . | . | . | 0.0541
CCOc1cc(CNC2CCCC2)cc(Cl)c1OCc1ccc(F)cc1 | . | . | -3.8 | . | . | / | 0.061
CCOc1ccc(NC(=O)c2cc(F)c(F)cc2Cl)cc1OCC | . | . | . | . | . | . | /
Cn1cccc1/C=C1\SC(=Nc2ccc(O)cc2)NC1=O | . | . | . | / | / | . | /
CCCc1nc(SCC(=O)N2CCCc3ccccc32)c2c(=O)n(C)c(=O)n(C)c2n1 | . | . | / | . | . | / | 0.0568
COc1ccc(-n2cc(CNCCc3cnc[nH]3)c(-c3cccc(F)c3)n2)cc1 | . | . | -1.9 | . | . | . | 0.061
C=CS(=O)(=O)c1ccc(Oc2ccc(S(=O)(=O)C=C)cc2)cc1 | . | . | -5.8 | . | . | . | 0.041
CCCN(CCC)CCNC(=O)CCC(=O)Nc1ccc2nc(N3CCN(C)CC3)cc(C)c2c1 | . | . | . | . | . | . | /
COCCNC(=O)/C(C#N)=C/c1cccc(NC(=O)c2ccccc2Cl)c1 | . | . | / | . | . | . | 0.047
CCOC(=O)/C(=C\c1cccc(O)c1)c1nc2sc(C)c(C)c2c(=O)[nH]1 | . | . | -4.07 | . | . | . | 0.0585
CCOC(=O)C1=NN(C(=O)Cc2ccccc2)C(O)(C(C)(C)C)C1 (centres undefined) | . | . | -13 | . | . | . | .
COc1ccc(C)cc1N(C(=O)c1ccccc1F)c1nc2ccccc2s1 | . | . | -2.5 | . | . | . | .
CCN(CC(=O)NCCC1=CCCCC1)S(=O)(=O)c1ccccc1 | . | . | / | / | / | . | /
CSc1ccc(/C=C(\C#N)C(=O)NC2CCCCC2)cc1 | . | . | -2.54 | . | . | . | 0.0536
CC(=O)Nc1ccc(Nc2c3c4c(cccc4n(C)c2=O)C(=O)c2ccccc2-3)cc1 | . | . | . | . | . | . | /
CS(=O)(=O)c1ccc2nc(NC(=O)c3ccc(S(=O)(=O)NCC4CCCO4)cc3)sc2c1 (centres undefined) | . | . | . | . | . | . | /
COc1ccc(N2CCN(c3c(S(=O)(=O)c4ccccc4)cnc4ccc(OC)cc34)CC2)cc1 | . | . | / | . | . | . | ?
O=C(CN1CCN(Cc2ccccc2)CC1)Nc1ccccc1-c1ccccc1 | . | . | -3.74 | . | . | . | ?
SMILES | zfTRPN1 agonist | TRPML3 agonist | ROMK primary | ABCG2 inh | ABCB1 block | Biofilm kill mix | ROMK hit retest
Cc1ccc(C(=O)COC(=O)c2ccc(O)cc2)cc1 | . | . | . | . | . | . | /
N#C/C(=C\c1coc2ccccc2c1=O)C(N)=S | . | . | . | . | . | . | /
Cc1cc(C)c2[nH]c(=O)c(CN(Cc3cccs3)C(=S)NCC3CCCO3)cc2c1 (centres undefined) | . | . | . | . | . | . | /
O=C(c1cccc(S(=O)(=O)N2CCc3ccccc32)c1)N1CCN(c2ccccn2)CC1 | . | . | . | . | . | . | /
O=C(COC(=O)C1CCN(S(=O)(=O)c2ccccc2)CC1)NC(=O)c1ccc(OC(F)F)cc1 | . | . | . | . | . | . | /
Cc1cc(N)n(-c2ncnc3scc(-c4ccccc4)c23)n1 | . | . | 1.6 | . | . | / | .
O=C(C1=C[C@@H]2[C@H]3C(=O)N(c4cccc(Cl)c4)C(=O)[C@H]3[C@@H](C(=O)c3ccc(Cl)cc3)N2C=C1)c1ccccc1 | . | . | / | . | . | . | /
CC(/C=N/NC(=O)CNc1n[nH]c(=O)[nH]c1=O)c1ccccc1 (centres undefined) | . | . | . | / | / | . | /
COc1ccc(N2CCN(CC(O)COCCOc3ccc(Br)cc3)CC2)cc1 (centres undefined) | . | . | -2.39 | . | . | . | 0.0578
N#C/C(=C\c1ccccn1)c1nc2ccccc2s1 | 26.2 | . | -5.71 | . | . | . | 0.0321
CCC(C)C(=O)Nc1nccs1 (centres undefined) | . | . | / | . | . | . | /
CC1=C(C(=O)OCC2CCCO2)C(c2coc3ccc(Cl)cc3c2=O)C2=C(CCCC2=O)N1 (centres undefined) | . | . | -2.7 | . | . | . | .
Cc1cc2nc(CS(=O)(=O)c3ccccc3)cc(=O)n2[nH]1 | . | . | . | . | . | . | /
Cc1onc(-c2ccccc2)c1C(=O)NC(=S)NNC(=O)c1ccncc1 | . | . | / | . | . | . | /
COc1ccc(CN2CCC(N(CCc3ccccc3)Cc3ccccc3)CC2)c(OC)c1 | . | . | -3.32 | . | . | . | 0.0508
CCCCCc1ccc(OCCOCCn2c[n+](C)c3ccccc32)c(CCCCC)c1 | . | . | / | . | . | . | 0.0456
Cc1ccc(C)c(NC(=O)/C(C#N)=C/c2ccc(Sc3nncn3C)c([N+](=O)[O-])c2)c1 | . | . | -3.11 | . | . | . | 0.0604
CC(C)OC(=O)c1c2c(n3ccccc13)C(=O)c1ccccc1C2=O | . | . | / | . | . | . | 0.0515
COc1ccc(/C=N/Nc2ncccc2[N+](=O)[O-])c(OC)c1 | . | . | . | . | . | . | /
Cn1c(-c2ccccc2)c(/C=N/NC(=O)c2ccc(O)cc2)c2ccccc21 | . | . | / | / | / | . | .
COc1cc(C(=O)N2CCN(c3ncnc4sc(C)c(C)c34)CC2)cc(OC)c1OC | . | . | / | . | . | / | .
CC1CCCCC1NC(=O)/C(C#N)=C/c1ccc(F)c(F)c1 (centres undefined) | . | . | -3.02 | . | . | . | 0.0496
COc1ccc(NC(C)=O)cc1S(=O)(=O)N1CCN(C/C=C/c2ccccc2)CC1 | . | . | . | . | . | . | /
CCc1c(C)nc2ncnn2c1N1CCN(S(=O)(=O)c2ccc(OC)cc2)CC1 | . | . | . | . | . | . | /
CCN1CCCc2cc(CN(CCN3CCOCC3)C(=S)Nc3cccc(Cl)c3)ccc21 | . | . | . | . | . | . | /
